In ChEMBL document CHEMBL1125466, “Synthesis and antiulcer activity of N-substituted N'-[3-[3-(piperidinomethyl)phenoxy]propyl]ureas: histamine H2-receptor antagonists with a potent mucosal protective activity” (J Med Chem, 1992):

Legend:
[1] = target: T1, Histamine H2 receptor (Cavia porcellus, UniProt P47747); assay: Compound was evaluated in vitro inhibitory activity against histamine H2 receptor in isolated Guinea pig right atria.; conditions: read-out: pA2 (converted)
[2] = system: Rattus norvegicus; assay: In Vivo gastric Mucosal protective activity against gastric mucosal lesions induced by 0.6 N HCl in rats. (200 mg/kg, po); assay type: functional, Gastric mucosa
Summary of the method: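 Oral dosing at 200 mg/kg, 1.5 h before 1 mL of 0.6 N HCl, in male Donryu or Wistar rats (150-230 g) deprived of food and water 24 h. Killed 1 h later. Stomach formalin-fixed and glandular lesion length scored against vehicle. Percent inhibition given as mean ± SE.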

[3] = system: Rattus norvegicus; assay: In vivo gastric mucosal protective activity against gastric mucosal lesions induced by 0.6 N HCl in rats.; assay type: functional, Gastric mucosa; parameters: concentration or dose not given beside the values
Summary of the method: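 Male Donryu or Wistar rats, 150-230 g, deprived of food and water 24 h. Compound given orally (25 mg/kg) 1.5 h before 1 mL 0.6 N HCl po. Killed 1 h after HCl. Stomach fixed with 0.5% formalin, and glandular lesion lengths measured. Percent inhibition compared with vehicle, mean ± SE, 5-10 animals.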

[4] = system: Rattus norvegicus; assay: In vivo gastric antisecretory activity in acute fistula rats; assay type: functional, Stomach; parameters: concentration or dose not given beside the values
Summary of the method: (§1)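 Male Donryu or Wistar rats, 170-310 g, fasted 24 h. Under urethane anesthesia the pylorus was ligated (acute fistula). Compound, suspended in 1% gum arabic, given intraduodenally after the second gastric juice collection, usually at 10 mg/kg. Acid output compared with vehicle mean. Percent inhibition given as mean ± SE, 2-5 animals per group.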

[5] = target: T1, Histamine H2 receptor; assay: In vitro inhibitory activity against histamine H2-receptor in isolated Guinea pig right atria.; conditions: read-out: pA2 (converted)
[6] = system: Rattus norvegicus; assay: Gastric antisecretory activity in rat (in vivo); assay type: functional; summary of the method: as §1
[7] = system: Rattus norvegicus; assay: In vivo gastric antisecretory activity in acute fistula rats.; assay type: functional, Stomach; summary of the method: as §1

T1 sequence (P47747 whole entry): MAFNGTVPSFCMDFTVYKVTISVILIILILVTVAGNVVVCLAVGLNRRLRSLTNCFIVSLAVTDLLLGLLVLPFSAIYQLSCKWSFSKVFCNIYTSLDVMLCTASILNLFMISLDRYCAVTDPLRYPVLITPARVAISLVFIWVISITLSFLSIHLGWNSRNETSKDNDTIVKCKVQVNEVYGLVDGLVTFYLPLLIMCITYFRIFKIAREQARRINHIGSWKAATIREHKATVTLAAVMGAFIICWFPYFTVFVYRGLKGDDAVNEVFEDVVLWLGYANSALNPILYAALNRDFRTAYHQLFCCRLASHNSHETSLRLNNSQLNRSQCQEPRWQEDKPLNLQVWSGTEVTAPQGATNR

| Kb [1] [nM] | Kb [5] [nM] | Molecule | Inhibition [2] [%] | Inhibition [3] [%] | Inhibition [4] [%] | AS activity class [6] | Inhibition [7] [%] | inhibition ([2]; Gastric mucosa) [%] |
| --- | --- | --- | --- | --- | --- | --- | --- | --- |
| 64.6 |  | CNC(=C[N+](=O)[O-])NCCSCc1ccc(CN(C)C)o1 [RANITIDINE] | -16.8 |  |  |  |  |  |
|  | 1700 | O=C(NCCCOc1cccc(CN2CCCCC2)c1)Nc1ccc(C(F)(F)F)cc1 |  | 51 | 3.8 | 1 |  |  |
|  | 158 | COc1ccc(OC)c(NC(=O)NCCCOc2cccc(CN3CCCCC3)c2)c1 |  | 34.7 | -30.8 | 1 |  |  |
| 155 |  | Nc1cccc(NC(=O)NCCCOc2cccc(CN3CCCCC3)c2)c1 |  | 47.2 |  | 3 | 95 |  |
|  | 170 | CC(C)CNC(=O)NCCCOc1cccc(CN2CCCCC2)c1 |  | 43.3 | 40.3 | 2 |  |  |
|  | 4370 | COc1ccc(N/C(S)=N/CCCOc2cccc(CN3CCCCC3)c2)cc1 |  | 51.6 | -5.5 |  |  |  |
|  | 813 | O=C(NCCCOc1cccc(CN2CCCCC2)c1)Nc1cccc(C(F)(F)F)c1 |  | -4.9 | 7.8 | 1 |  |  |
|  | 631 | Cc1ccc(NC(=O)NCCCOc2cccc(CN3CCCCC3)c2)cc1 |  | 40.1 | -45.5 | 1 |  |  |
|  | 95.5 | CCC(C)NC(=O)NCCCOc1cccc(CN2CCCCC2)c1 (stereo unspecified) |  | 17.7 | 55.1 | 2 |  |  |
|  | 2240 | COc1ccc(NC(=O)NCCCOc2cccc(CN3CCCCC3)c2)c(OC)c1 |  | 55.7 | 13.1 | 1 |  |  |
|  | 631 | COc1ccc(NC(=O)NCCCOc2cccc(CN3CCCCC3)c2)cc1 |  | 40.9 | 73.5 | 3 |  |  |
|  | 631 | O=C(NCCCOc1cccc(CN2CCCCC2)c1)Nc1ccc(Cl)cc1 |  | 33.9 | 28.2 | 1 |  |  |
|  | 43.7 | O=C(NCCCOc1cccc(CN2CCCCC2)c1)NC1CCCCC1 |  | 39.3 | 77.9 | 3 |  |  |
|  | 40.7 | CCNC(=O)NCCCOc1cccc(CN2CCCCC2)c1 [DALCOTIDINE] |  | 77.9 | 71.8 | 3 |  |  |
|  | 97.7 | CCCNC(=O)NCCCOc1cccc(CN2CCCCC2)c1 |  | 73.5 | 96.6 | 3 |  |  |
|  | 81.3 | CCCCNC(=O)NCCCOc1cccc(CN2CCCCC2)c1 |  | 67.5 | 83 | 3 |  |  |
|  | 776 | COc1ccccc1NC(=O)NCCCOc1cccc(CN2CCCCC2)c1 |  | 31.7 | -57.4 | 1 |  |  |

| Kb [1] [nM] | Kb [5] [nM] | Molecule | Inhibition [2] [%] | Inhibition [3] [%] | Inhibition [4] [%] | AS activity class [6] | Inhibition [7] [%] | inhibition ([2]; Gastric mucosa) [%] |
| --- | --- | --- | --- | --- | --- | --- | --- | --- |
|  | 100 | NC(N)=Nc1nc(CSCC/C(N)=N/S(N)(=O)=O)cs1 [FAMOTIDINE] | 7.9 |  |  |  |  |  |
|  | 200 | COc1cccc(NC(=O)NCCCOc2cccc(CN3CCCCC3)c2)c1 |  | 48.2 | 53.2 | 2 |  |  |
|  |  | TEPRENONE |  |  |  |  |  | 42.7 |
|  | 155 | CNC(=O)NCCCOc1cccc(CN2CCCCC2)c1 |  | 64.7 | 93.3 | 3 |  |  |
|  | 490 | CCOc1ccc(NC(=O)NCCCOc2cccc(CN3CCCCC3)c2)cc1 |  | 32.7 | 54.1 | 2 |  |  |
| 178 |  | O=C(NCCCOc1cccc(CN2CCCCC2)c1)Nc1ccc([N+](=O)[O-])cc1 |  | 23.4 |  | 1 | 9 |  |
|  | 47.9 | O=C(NCCCOc1cccc(CN2CCCCC2)c1)NC1CC1 |  | 49.4 | 87.5 | 3 |  |  |
|  | 85.1 | O=C(NCCF)NCCCOc1cccc(CN2CCCCC2)c1 |  | 36 | 98.7 | 3 |  |  |
|  | 126 | O=C(NCCCOc1cccc(CN2CCCCC2)c1)Nc1ccccc1 |  | 44.3 | 12.6 | 1 |  |  |
|  | 347 | O=C(NCCCOc1cccc(CN2CCCCC2)c1)NCc1ccccc1 |  | 61 | 54.2 | 2 |  |  |
|  | 43.7 | CC(C)NC(=O)NCCCOc1cccc(CN2CCCCC2)c1 |  | 72.9 | 71.3 | 3 |  |  |
|  | 288 | O=C(NCCCOc1cccc(CN2CCCCC2)c1)Nc1ccc2c(c1)OCO2 |  | 47.1 | 48.9 | 2 |  |  |
|  |  | CN/C(=N\CCSCc1nc[nH]c1C)NC#N [CIMETIDINE] | -42.2 |  |  |  |  |  |
|  | 269 | O=C(NCCCOc1cccc(CN2CCCCC2)c1)Nc1cccc([N+](=O)[O-])c1 |  | 40.9 | -23.9 | 1 |  |  |
|  | 2090 | CC(C)(C)NC(=O)NCCCOc1cccc(CN2CCCCC2)c1 |  | 28.5 | -56 | 1 |  |  |
|  | 316 | O=C(NCCCOc1cccc(CN2CCCCC2)c1)Nc1cccc(Cl)c1 |  | 43.3 | -44.9 | 1 |  |  |
